Where a name gives a salt, the structure may show the parent alone.

Among the data in BindingDB's records for doi:10.1021/jm9910324 (University of Camerino, 1999) are pKi values, retold here.

Test [1] deals with T1, Alpha-2A adrenergic receptor [16-465]/Alpha-2B adrenergic receptor/Alpha-2C adrenergic receptor (Rattus norvegicus, UniProt P19328+P22086+P22909).
T1 construct: 16-465
T1 sequence (P22909 whole entry): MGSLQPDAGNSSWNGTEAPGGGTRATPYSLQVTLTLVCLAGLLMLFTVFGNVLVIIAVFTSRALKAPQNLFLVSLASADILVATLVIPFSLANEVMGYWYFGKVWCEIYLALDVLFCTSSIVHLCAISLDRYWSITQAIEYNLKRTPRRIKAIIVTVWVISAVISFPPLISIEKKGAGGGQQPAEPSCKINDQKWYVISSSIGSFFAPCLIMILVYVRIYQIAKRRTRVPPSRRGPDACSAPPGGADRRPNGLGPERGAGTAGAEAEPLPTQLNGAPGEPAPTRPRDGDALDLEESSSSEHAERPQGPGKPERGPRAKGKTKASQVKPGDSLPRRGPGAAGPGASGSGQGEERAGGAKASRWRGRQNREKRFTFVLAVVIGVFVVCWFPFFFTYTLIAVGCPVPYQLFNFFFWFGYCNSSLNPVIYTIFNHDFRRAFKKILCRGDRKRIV
T1 sequence (P22086 whole entry): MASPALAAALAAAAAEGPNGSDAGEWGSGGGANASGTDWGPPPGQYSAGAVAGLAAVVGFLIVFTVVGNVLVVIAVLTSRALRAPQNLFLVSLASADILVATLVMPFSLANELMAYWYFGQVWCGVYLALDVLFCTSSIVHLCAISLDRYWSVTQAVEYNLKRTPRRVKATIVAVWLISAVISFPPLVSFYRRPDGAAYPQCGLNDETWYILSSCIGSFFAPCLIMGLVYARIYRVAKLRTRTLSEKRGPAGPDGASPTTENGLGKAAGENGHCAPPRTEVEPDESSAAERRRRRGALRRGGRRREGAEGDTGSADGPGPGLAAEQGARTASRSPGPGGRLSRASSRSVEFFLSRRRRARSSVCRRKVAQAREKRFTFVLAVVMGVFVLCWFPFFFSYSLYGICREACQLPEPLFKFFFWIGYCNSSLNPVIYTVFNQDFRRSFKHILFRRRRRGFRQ
T1 sequence (P19328 whole entry): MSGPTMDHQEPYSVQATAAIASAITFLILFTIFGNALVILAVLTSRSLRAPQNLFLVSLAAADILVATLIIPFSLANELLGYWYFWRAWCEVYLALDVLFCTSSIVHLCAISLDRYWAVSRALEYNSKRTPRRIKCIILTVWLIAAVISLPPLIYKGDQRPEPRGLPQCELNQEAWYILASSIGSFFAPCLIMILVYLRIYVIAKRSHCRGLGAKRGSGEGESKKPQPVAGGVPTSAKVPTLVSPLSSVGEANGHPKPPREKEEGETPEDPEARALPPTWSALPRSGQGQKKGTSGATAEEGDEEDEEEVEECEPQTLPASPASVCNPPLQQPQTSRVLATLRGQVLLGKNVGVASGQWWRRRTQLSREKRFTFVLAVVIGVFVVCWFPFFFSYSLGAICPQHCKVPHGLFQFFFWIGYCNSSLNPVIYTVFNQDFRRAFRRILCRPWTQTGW
The test is described as follows: The binding affinity was evaluated on alpha-2 adrenergic receptor expressed in rat cortex by using [3H]rauwolscine as radioligand. In outline: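 Male Sprague-Dawley rat cerebral cortex membranes, washed in Tris-HCl pH 7.4 and held in buffer with 10 μM pargiline and 0.1% ascorbic acid. Incubated 30 min at 25 °C with 0.5-1.5 nM [3H]rauwolscine; nonspecific binding with 10 μM phentolamine. Filtration, scintillation counting. Ki from Cheng-Prusoff; 2-3 experiments in triplicate.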

For a further test, the target named is D(2) dopamine receptor (Rattus norvegicus, UniProt P61169). The test is described as follows: The binding affinity was evaluated on Dopamine receptor D2 expressed in rat striatum by using [3H]spiperone as radioligand. In outline:
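Rat striatum membranes in Tris-HCl with 10 μM pargyline, 0.1% ascorbic acid, 120 mM NaCl, 5 mM KCl, 2 mM CaCl2, 1 mM MgCl2. Incubated 15 min at 37 °C with 0.2–0.6 nM [3H]spiperone. Nonspecific binding with 1 μM (+)-butaclamol. Ki by Cheng-Prusoff. 2–3 experiments in triplicate.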

In test [2] the target is 5-hydroxytryptamine receptor 2A (Rattus norvegicus, UniProt P14842). The test is described as follows: The binding affinity was evaluated on 5-hydroxytryptamine 2A receptor expressed in rat cortex by using [3H]ketanserin as radioligand. In a few lines: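 Rat cerebral cortex membranes in Tris-HCl pH 7.4 with 10 μM pargyline and 0.1% ascorbic acid. Incubated 20 min at 37 °C with 0.7–1.3 nM [3H]ketanserin. Nonspecific binding with 2 μM ketanserin. Filtration and scintillation counting. Ki by Cheng-Prusoff. 2–3 experiments in triplicate.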

For test [3], the target named is T2, Alpha-1A adrenergic receptor (Homo sapiens, UniProt P35348).
T2 sequence (P35348 whole entry): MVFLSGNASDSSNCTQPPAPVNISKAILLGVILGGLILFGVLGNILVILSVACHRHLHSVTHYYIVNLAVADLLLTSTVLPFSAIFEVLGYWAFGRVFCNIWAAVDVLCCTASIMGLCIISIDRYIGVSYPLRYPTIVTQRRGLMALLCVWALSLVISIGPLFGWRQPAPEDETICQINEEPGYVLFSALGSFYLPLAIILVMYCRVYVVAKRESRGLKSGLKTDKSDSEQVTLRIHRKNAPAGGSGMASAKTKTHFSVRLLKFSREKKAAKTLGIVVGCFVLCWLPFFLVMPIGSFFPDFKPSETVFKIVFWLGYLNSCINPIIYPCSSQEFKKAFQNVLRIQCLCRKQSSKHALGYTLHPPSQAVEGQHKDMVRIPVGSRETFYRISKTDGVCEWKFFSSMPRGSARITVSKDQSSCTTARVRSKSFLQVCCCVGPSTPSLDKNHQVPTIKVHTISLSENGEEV
The test is described as follows: The binding affinity was evaluated on cloned human alpha-1A adrenergic receptor expressed in chinese hamster ovary(CHO) cells by using [3H]prazosin as radioligand. In outline:
(§1)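 Membranes (30 μg protein) from CHO cells stably expressing each human α1 subtype, in 50 mM Tris-HCl pH 7.4. Incubated with 0.1–0.4 nM [3H]prazosin for 30 min at 25 °C, competitor 1 pM–10 μM. Nonspecific binding with 10 μM phentolamine. Ki by Cheng-Prusoff. 2–3 experiments in triplicate.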

Test [4] addresses T3, 5-hydroxytryptamine receptor 1A (Homo sapiens, UniProt P08908).
T3 sequence (P08908 whole entry): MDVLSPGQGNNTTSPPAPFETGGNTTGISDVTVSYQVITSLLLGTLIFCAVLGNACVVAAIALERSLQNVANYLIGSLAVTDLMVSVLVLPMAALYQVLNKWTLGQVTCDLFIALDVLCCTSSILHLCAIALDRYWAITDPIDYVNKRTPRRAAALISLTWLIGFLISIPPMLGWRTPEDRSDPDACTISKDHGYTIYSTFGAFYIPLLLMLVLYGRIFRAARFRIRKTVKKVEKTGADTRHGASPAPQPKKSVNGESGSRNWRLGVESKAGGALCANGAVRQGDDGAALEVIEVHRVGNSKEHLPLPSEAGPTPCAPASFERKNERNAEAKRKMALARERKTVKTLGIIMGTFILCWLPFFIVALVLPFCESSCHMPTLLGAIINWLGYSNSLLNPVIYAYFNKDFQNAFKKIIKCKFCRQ
The test is described as follows: The binding affinity was evaluated on cloned human 5-hydroxytryptamine 1A receptor expressed in HeLa cells by using DPAT as radioligand. In outline: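 Membranes from HeLa cells stably expressing human 5-HT1A, in 50 mM Tris-HCl pH 7.4, 2.5 mM MgCl2, 10 μM pargyline. Nonspecific binding with 10 μM 5-HT. Filtration. Ki by Cheng-Prusoff. 2–3 experiments in triplicate.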

Test [5] concerns the target T4, Alpha-1B adrenergic receptor (Homo sapiens, UniProt P35368).
T4 sequence (P35368 whole entry): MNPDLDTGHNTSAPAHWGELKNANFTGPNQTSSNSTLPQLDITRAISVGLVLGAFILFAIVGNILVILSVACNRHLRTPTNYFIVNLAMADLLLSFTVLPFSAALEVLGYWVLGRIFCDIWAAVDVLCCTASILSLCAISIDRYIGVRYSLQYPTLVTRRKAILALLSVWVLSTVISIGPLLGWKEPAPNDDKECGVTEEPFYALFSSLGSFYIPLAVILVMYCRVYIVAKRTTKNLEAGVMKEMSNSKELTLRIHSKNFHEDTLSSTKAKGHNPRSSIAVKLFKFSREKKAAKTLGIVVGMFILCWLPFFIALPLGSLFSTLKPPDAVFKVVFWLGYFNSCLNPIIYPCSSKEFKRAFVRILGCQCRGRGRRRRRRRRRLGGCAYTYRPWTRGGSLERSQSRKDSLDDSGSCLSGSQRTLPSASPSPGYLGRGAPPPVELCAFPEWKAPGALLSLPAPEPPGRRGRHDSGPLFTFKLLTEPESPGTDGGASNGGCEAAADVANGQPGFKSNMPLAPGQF
The test is described as follows: The binding affinity was evaluated on cloned human Alpha-1B adrenergic receptor expressed in chinese hamster ovary(CHO) cells by using [3H]prazosin as radioligand. In a few lines:
as §1

Test [6] has as its target T5, Alpha-1D adrenergic receptor (Homo sapiens, UniProt P25100).
T5 sequence (P25100 whole entry): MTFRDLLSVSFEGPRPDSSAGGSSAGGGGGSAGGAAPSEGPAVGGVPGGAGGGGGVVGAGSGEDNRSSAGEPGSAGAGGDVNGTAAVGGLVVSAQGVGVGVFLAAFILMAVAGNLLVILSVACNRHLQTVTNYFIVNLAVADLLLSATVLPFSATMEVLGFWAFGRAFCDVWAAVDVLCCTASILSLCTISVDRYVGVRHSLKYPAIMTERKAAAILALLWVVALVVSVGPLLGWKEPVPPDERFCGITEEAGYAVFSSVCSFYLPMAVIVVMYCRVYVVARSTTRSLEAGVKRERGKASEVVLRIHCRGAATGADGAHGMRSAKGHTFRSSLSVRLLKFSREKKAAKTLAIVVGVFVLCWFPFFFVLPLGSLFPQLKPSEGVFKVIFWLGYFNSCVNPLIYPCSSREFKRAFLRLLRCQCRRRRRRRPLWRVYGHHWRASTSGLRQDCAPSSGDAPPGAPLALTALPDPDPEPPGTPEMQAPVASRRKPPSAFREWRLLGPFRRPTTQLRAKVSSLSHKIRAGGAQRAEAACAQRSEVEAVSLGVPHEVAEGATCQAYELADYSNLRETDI
The test is described as follows: The binding affinity was evaluated on cloned human Alpha-1D adrenergic receptor expressed in chinese hamster ovary(CHO) cells by using [3H]-prazosin as radioligand. In outline:
as §1

The target in test [7] is T2, Alpha-1A adrenergic receptor. The test is described as follows: The binding affinity was evaluated on cloned human Alpha-1A adrenergic receptor expressed in chinese hamster ovary(CHO) cells by using [3H]prazosin as radioligand. In outline:
as §1

The target of test [8] is T5, Alpha-1D adrenergic receptor. The test is described as follows: The binding affinity was evaluated on cloned human alpha-1D adrenergic receptor expressed in chinese hamster ovary(CHO) cells by using [3H]prazosin as radioligand. In outline:
as §1

For test [9], the target named is T4, Alpha-1B adrenergic receptor. The test is described as follows: The binding affinity was evaluated on cloned human alpha-1B adrenergic receptor expressed in chinese hamster ovary(CHO) cells by using [3H]prazosin as radioligand. In a few lines:
as §1

Test [10] addresses T1, Alpha-2A adrenergic receptor [16-465]/Alpha-2B adrenergic receptor/Alpha-2C adrenergic receptor. The test is described as follows: The binding affinity was evaluated on Alpha-2 adrenergic receptor expressed in rat cortex by using [3H]rauwolscine as radioligand. In outline: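 Male Sprague-Dawley rat cerebral cortex membranes, washed in Tris-HCl pH 7.4 and resuspended with 10 μM pargyline and 0.1% ascorbic acid. Incubated 30 min at 25 °C with 0.5–1.5 nM [3H]rauwolscine. Nonspecific binding with 10 μM phentolamine. Filtration on PEI-treated filters. Ki by Cheng-Prusoff. 2–3 experiments in triplicate.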

Chain of 5-hydroxytryptamine receptor 2A (P14842 whole entry): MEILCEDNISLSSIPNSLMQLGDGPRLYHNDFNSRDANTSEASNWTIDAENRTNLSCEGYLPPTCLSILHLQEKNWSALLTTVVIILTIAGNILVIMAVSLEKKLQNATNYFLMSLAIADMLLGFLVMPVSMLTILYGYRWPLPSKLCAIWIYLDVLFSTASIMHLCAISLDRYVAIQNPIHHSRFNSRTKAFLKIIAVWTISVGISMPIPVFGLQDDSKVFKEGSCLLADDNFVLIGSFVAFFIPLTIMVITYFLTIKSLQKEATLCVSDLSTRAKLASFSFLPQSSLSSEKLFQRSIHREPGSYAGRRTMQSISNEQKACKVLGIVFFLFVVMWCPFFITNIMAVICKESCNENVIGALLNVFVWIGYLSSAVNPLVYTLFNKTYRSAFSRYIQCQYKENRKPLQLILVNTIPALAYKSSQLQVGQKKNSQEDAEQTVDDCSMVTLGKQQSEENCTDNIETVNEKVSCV
Chain of D(2) dopamine receptor (P61169 whole entry): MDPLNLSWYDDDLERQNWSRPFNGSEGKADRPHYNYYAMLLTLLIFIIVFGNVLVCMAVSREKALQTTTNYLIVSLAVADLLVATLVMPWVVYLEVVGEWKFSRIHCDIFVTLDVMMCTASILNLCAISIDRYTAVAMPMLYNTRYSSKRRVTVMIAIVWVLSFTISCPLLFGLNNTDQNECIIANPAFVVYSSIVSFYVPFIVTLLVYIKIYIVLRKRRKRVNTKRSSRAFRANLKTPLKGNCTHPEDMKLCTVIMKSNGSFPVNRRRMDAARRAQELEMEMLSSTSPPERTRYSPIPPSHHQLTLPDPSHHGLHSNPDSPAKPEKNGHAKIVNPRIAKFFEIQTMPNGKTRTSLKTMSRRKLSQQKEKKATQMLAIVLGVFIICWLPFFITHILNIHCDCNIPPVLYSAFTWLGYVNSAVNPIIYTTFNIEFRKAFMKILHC

With `COc1cccc(OC)c1OCCNCC1COc2ccccc2O1` (stereo not given) [WB-4101 hydrochloride], the pKi came to 7.83 in test [1]; 6.91 on D(2) dopamine receptor; 6 in [2]; 9.37 in [3]; 8.68 in [4].
As to `COc1cccc(OC)c1OCCNCC1=Cc2ccccc2OC1c1ccccc1` (stereo not given), the pKi in test [5] is 6.84; in [6] it was 6.95; in test [4], 8.08; in [7], 7.14.
Turning to `COc1cccc(OC)c1OCCNCC1C(=O)c2ccccc2CC1c1ccccc1` (stereo not given), the pKi in test [1] was 6.45; in [8], 6.88; on D(2) dopamine receptor, less than 6; in [2], 6.63; in [3] it was 8.06; in [4], 6.83. This compound had a pKi in [9] of 6.11.
For the compound `COc1cccc(OC)c1OCCNCC1C(=O)c2ccccc2OC1c1ccccc1` (stereo not given), the pKi is less than 6 in [1]; 7.93 in test [8]; less than 6 on D(2) dopamine receptor; 6.2 in test [2]; 9.22 in test [3]; 6.73 in test [4]. In test [9], the pKi was 6.84.
For the compound `COc1cccc(OC)c1OCCNCCOc1ccccc1OCc1ccccc1`, the pKi in test [5] was 9.27; in [6], 10.2; in test [4], 7.93; in test [7] it was 9.33.
Take `COc1cccc(OC)c1OCCNCC1C(=O)c2ccccc2SC1c1ccccc1` (stereo not given): the pKi in test [5] was less than 6; in test [8], 6.37; in test [3], 7.42; in test [4] it was 7.36.
For `COc1cccc(OC)c1OCCNCC1Oc2ccccc2CC1c1ccccc1` (stereo not given), the pKi in test [5] is 6.58; in test [6] it was 7.28; in test [8] it was 6.86; on D(2) dopamine receptor, less than 6; in [2], less than 6; in [3], 6.78. The pKi in [4] was 6.84; in [10], less than 6; in test [7], 8.49; in test [9], 6.51.
For `CCCN(CCC)C1CCc2cccc(O)c2C1` (stereo not given), the pKi in [1] is 6.08; at D(2) dopamine receptor it was less than 6; in test [2], less than 6; in [9], less than 6.

In general, pKi refers to the negative decadic logarithm of the Ki, by convention in mol/L.
